Reference: ChEMBL document CHEMBL3627671, “Novel derivatives of nitro-substituted salicylic acids: Synthesis, antimicrobial activity and cytotoxicity” (Bioorg Med Chem, 2015)
Converted amounts (≈) assume the structure as drawn.

What was measured:
[1] = tested on: Mycobacterium tuberculosis; test: Antimycobacterial activity against Mycobacterium tuberculosis H37Rv 331/88 after 14 days; assay type: functional; settings: H37Rv 331/88, 336 h
[2] = tested on: Mycobacterium tuberculosis; test: Antimycobacterial activity against Mycobacterium tuberculosis H37Rv 331/88 after 21 days; assay type: functional; settings: H37Rv 331/88, 504 h
[3] = tested on: Mycobacterium avium; test: Antimycobacterial activity against Mycobacterium avium 330/80 after 14 days; assay type: functional; settings: 330/80, 336 h
[4] = tested on: Mycobacterium avium; test: Antimycobacterial activity against Mycobacterium avium 330/80 after 21 days; assay type: functional; settings: 330/80, 504 h
[5] = tested on: Mycobacterium kansasii; test: Antimycobacterial activity against Mycobacterium kansasii 235/80 after 7 days; assay type: functional; settings: 235/80, 168 h
How it was run: (§1)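 Šula's semisynthetic medium micromethod at 37 °C, read after 7, 14 and 21 days. The 1.0 McFarland suspension was diluted 10^-4. MIC determined. 6509/96 is a clinical isolate.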

[6] = tested on: Mycobacterium kansasii; test: Antimycobacterial activity against Mycobacterium kansasii 235/80 after 14 days; assay type: functional; settings: 235/80, 336 h; how it was run: as §1
[7] = tested on: Mycobacterium kansasii; test: Antimycobacterial activity against Mycobacterium kansasii 235/80 after 21 days; assay type: functional; settings: 235/80, 504 h; how it was run: as §1
[8] = tested on: Mycobacterium kansasii; test: Antimycobacterial activity against Mycobacterium kansasii 6509/96 after 7 days; assay type: functional; settings: 6509/96, 168 h; how it was run: as §1
[9] = tested on: Mycobacterium kansasii; test: Antimycobacterial activity against Mycobacterium kansasii 6509/96 after 14 days; assay type: functional; settings: 6509/96, 336 h; how it was run: as §1
[10] = tested on: Mycobacterium kansasii; test: Antimycobacterial activity against Mycobacterium kansasii 6509/96 after 21 days; assay type: functional; settings: 6509/96, 504 h; how it was run: as §1
[11] = tested on: Staphylococcus aureus; test: Antibacterial activity against Staphylococcus aureus CCM 4516/08 after 24 hrs by microdilution broth method; assay type: functional; settings: CCM 4516/08, 24 h
[12] = tested on: Staphylococcus aureus; test: Antibacterial activity against Staphylococcus aureus CCM 4516/08 after 48 hrs by microdilution broth method; assay type: functional; settings: CCM 4516/08, 48 h
[13] = tested on: Staphylococcus aureus; test: Antibacterial activity against methicillin-resistant Staphylococcus aureus H 5996/08 after 24 hrs by microdilution broth method; assay type: functional; settings: H 5996/08, 24 h
[14] = tested on: Staphylococcus aureus; test: Antibacterial activity against methicillin-resistant Staphylococcus aureus H 5996/08 after 48 hrs by microdilution broth method; assay type: functional; settings: H 5996/08, 48 h
[15] = tested on: Staphylococcus epidermidis; test: Antibacterial activity against Staphylococcus epidermidis H 6966/08 after 24 hrs by microdilution broth method; assay type: functional; settings: H 6966/08, 24 h
How it was run: (§2)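 Mueller-Hinton broth microdilution (modified M07-A07), pH 7.4 (±0.2). Compounds dissolved in DMSO, tested at final 500 to 0.49 µmol/L. Inoculum in sterile water matched to 0.5 McFarland. Incubated in the dark, humid atmosphere, 35 °C, read at 24 and 48 h visually and at 540 nm. MIC taken as ≥95% growth reduction (IC95) versus control.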

[16] = tested on: Staphylococcus epidermidis; test: Antibacterial activity against Staphylococcus epidermidis H 6966/08 after 48 hrs by microdilution broth method; assay type: functional; settings: H 6966/08, 48 h; how it was run: as §2
[17] = tested on: Enterococcus sp.; test: Antibacterial activity against Enterococcus sp. J 14365/08 after 24 hrs by microdilution broth method; assay type: functional; settings: J 14365/08, 24 h; how it was run: as §2
[18] = tested on: Enterococcus sp.; test: Antibacterial activity against Enterococcus sp. J 14365/08 after 48 hrs by microdilution broth method; assay type: functional; settings: J 14365/08, 48 h; how it was run: as §2
[19] = tested on: Escherichia coli; test: Antibacterial activity against Escherichia coli CCM4517 after 24 hrs by microdilution broth method; assay type: functional; settings: CCM4517, 24 h; how it was run: as §2
[20] = tested on: Escherichia coli; test: Antibacterial activity against Escherichia coli CCM4517 after 48 hrs by microdilution broth method; assay type: functional; settings: CCM4517, 48 h; how it was run: as §2
[21] = tested on: Klebsiella pneumoniae; test: Antibacterial activity against Klebsiella pneumoniae D 11750/08 after 24 hrs by microdilution broth method; assay type: functional; settings: D 11750/08, 24 h; how it was run: as §2
[22] = tested on: Klebsiella pneumoniae; test: Antibacterial activity against Klebsiella pneumoniae D 11750/08 after 48 hrs by microdilution broth method; assay type: functional; settings: D 11750/08, 48 h; how it was run: as §2
[23] = tested on: Klebsiella pneumoniae; test: Antibacterial activity against ESBL-positive Klebsiella pneumoniae J 14368/08 after 24 hrs by microdilution broth method; assay type: functional; settings: J 14368/08, 24 h; how it was run: as §2
[24] = tested on: Klebsiella pneumoniae; test: Antibacterial activity against ESBL-positive Klebsiella pneumoniae J 14368/08 after 48 hrs by microdilution broth method; assay type: functional; settings: J 14368/08, 48 h; how it was run: as §2
[25] = tested on: Pseudomonas aeruginosa; test: Antibacterial activity against Pseudomonas aeruginosa CCM 1961 after 24 hrs by microdilution broth method; assay type: functional; settings: CCM 1961, 24 h; how it was run: as §2
[26] = tested on: Pseudomonas aeruginosa; test: Antibacterial activity against Pseudomonas aeruginosa CCM 1961 after 48 hrs by microdilution broth method; assay type: functional; settings: CCM 1961, 48 h; how it was run: as §2
[27] = tested on: Candida albicans; test: Antifungal activity against Candida albicans ATCC 44859 after 24 hrs by microdilution broth method; assay type: functional; settings: ATCC 44859, 24 h
How it was run: (§3)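 CLSI M27-A3 broth microdilution in RPMI 1640 with glutamine, buffered to pH 7.0 with MOPS; DMSO diluent. Yeast inoculum 5 × 10^3 ± 0.2 CFU/mL. Moulds grown on Sabouraud agar 3–10 days before spore harvest, final inoculum 0.5-5 × 10^4 CFU/mL, checked in a Bürker chamber. Incubated dark, humid, 35 °C, read at 24 and 48 h visually and at 540 nm. MIC taken as ≥80% (yeasts) or ≥50% (filamentous) growth reduction versus control.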

[28] = tested on: Candida albicans; test: Antifungal activity against Candida albicans ATCC 44859 after 48 hrs by microdilution broth method; assay type: functional; settings: ATCC 44859, 48 h; how it was run: as §3
[29] = tested on: Candida tropicalis; test: Antifungal activity against Candida tropicalis 156 after 24 hrs by microdilution broth method; assay type: functional; settings: Candida tropicalis, 156, 24 h; how it was run: as §3
[30] = tested on: Candida tropicalis; test: Antifungal activity against Candida tropicalis 156 after 48 hrs by microdilution broth method; assay type: functional; settings: Candida tropicalis, 156, 48 h; how it was run: as §3
[31] = tested on: Pichia kudriavzevii; test: Antifungal activity against Candida krusei E28 after 24 hrs by microdilution broth method; assay type: functional; settings: E28, 24 h; how it was run: as §3
[32] = tested on: Pichia kudriavzevii; test: Antifungal activity against Candida krusei E28 after 48 hrs by microdilution broth method; assay type: functional; settings: E28, 48 h; how it was run: as §3
[33] = tested on: Nakaseomyces glabratus; test: Antifungal activity against Candida glabrata 20/I after 24 hrs by microdilution broth method; assay type: functional; how it was run: as §3
[34] = tested on: Nakaseomyces glabratus; test: Antifungal activity against Candida glabrata 20/I after 48 hrs by microdilution broth method; assay type: functional; how it was run: as §3
[35] = tested on: Trichosporon asahii; test: Antifungal activity against Trichosporon asahii 1188 after 24 hrs by microdilution broth method; assay type: functional; settings: Trichosporon asahii, 1188, 24 h; how it was run: as §3
[36] = tested on: Trichosporon asahii; test: Antifungal activity against Trichosporon asahii 1188 after 48 hrs by microdilution broth method; assay type: functional; settings: Trichosporon asahii, 1188, 48 h; how it was run: as §3
[37] = tested on: Aspergillus fumigatus; test: Antifungal activity against Aspergillus fumigatus 231 after 24 hrs by microdilution broth method; assay type: functional; settings: Aspergillus fumigatus, 231, 24 h; how it was run: as §3
[38] = tested on: Aspergillus fumigatus; test: Antifungal activity against Aspergillus fumigatus 231 after 48 hrs by microdilution broth method; assay type: functional; settings: Aspergillus fumigatus, 231, 48 h; how it was run: as §3
[39] = tested on: Lichtheimia corymbifera; test: Antifungal activity against Absidia corymbifera 272 after 24 hrs by microdilution broth method; assay type: functional; settings: Lichtheimia corymbifera, 272, 24 h; how it was run: as §3
[40] = tested on: Lichtheimia corymbifera; test: Antifungal activity against Absidia corymbifera 272 after 48 hrs by microdilution broth method; assay type: functional; settings: Lichtheimia corymbifera, 272, 48 h; how it was run: as §3
[41] = tested on: Trichophyton mentagrophytes; test: Antifungal activity against Trichophyton mentagrophytes 445 after 24 hrs by microdilution broth method; assay type: functional; settings: Trichophyton mentagrophytes, 445, 24 h
[42] = tested on: Trichophyton mentagrophytes; test: Antifungal activity against Trichophyton mentagrophytes 445 after 48 hrs by microdilution broth method; assay type: functional; settings: Trichophyton mentagrophytes, 445, 48 h
[43] = tested on: HepG2; test: Cytotoxicity against human HepG2 cells after 24 hrs […]; assay type: cell-based; settings: HepG2, 24 h
[44] = Selectivity index, ratio of CI50 for human HepG2 cells to MIC100 for Mycobacterium tuberculosis H37Rv 331/88

O=C(Nc1cc(C(F)(F)F)cc(C(F)(F)F)c1)c1cc([N+](=O)[O-])ccc1O
MIC [1]: 16 µM (≈ 6.31 µg/mL)
MIC [2]: 16 µM (≈ 6.31 µg/mL)
MIC [3]: 32 µM (≈ 12.6 µg/mL)
MIC [4]: 32 µM (≈ 12.6 µg/mL)
MIC [5]: 16 µM (≈ 6.31 µg/mL)
MIC [6]: 32 µM (≈ 12.6 µg/mL)
MIC [7]: 32 µM (≈ 12.6 µg/mL)
MIC [8]: 16 µM (≈ 6.31 µg/mL)
MIC [9]: 32 µM (≈ 12.6 µg/mL)
MIC [10]: 32 µM (≈ 12.6 µg/mL)
MIC [11]: 3.9 µM (≈ 1.54 µg/mL)
MIC [12]: 3.9 µM (≈ 1.54 µg/mL)
MIC [13]: 7.81 µM (≈ 3.08 µg/mL)
MIC [14]: 7.81 µM (≈ 3.08 µg/mL)
MIC [15]: 15.6 µM (≈ 6.16 µg/mL)
MIC [16]: 15.6 µM (≈ 6.16 µg/mL)
MIC [17]: 500 µM (≈ 197 µg/mL)
MIC [18]: 500 µM (≈ 197 µg/mL)
MIC [19]: > 500 µM
MIC [20]: > 500 µM
MIC [21]: > 500 µM
MIC [22]: > 500 µM
MIC [23]: > 500 µM
MIC [24]: > 500 µM
MIC [25]: > 500 µM
MIC [26]: > 500 µM
MIC [27]: > 500 µM
MIC [28]: > 500 µM
MIC [29]: > 500 µM
MIC [30]: > 500 µM
MIC [31]: > 500 µM
MIC [32]: > 500 µM
MIC [33]: > 500 µM
MIC [34]: > 500 µM
MIC [35]: > 500 µM
MIC [36]: > 500 µM
MIC [37]: > 500 µM
MIC [38]: > 500 µM
MIC [39]: > 500 µM
MIC [40]: > 500 µM
MIC [41]: > 500 µM
MIC [42]: > 500 µM
IC50 [43]: 13.9 µM
Selectivity Index [44]: 0.869
